Measurements as given in ChEMBL document CHEMBL1641412, “Synthesis and 11β hydroxysteroid dehydrogenase 1 inhibition of thiazolidine derivatives with an adamantyl group” (Bioorg Med Chem Lett, 2011).
pIC50: −log10 of the molar value.

Legend:
[1] = Metabolic stability in human liver microsomes after 30 mins; assay type: ADME, Microsome; details: read-out: Stability
[2] = biological target: 11-beta-hydroxysteroid dehydrogenase 1 (Homo sapiens, UniProt P28845); experiment: Inhibition of human 11beta-HSD1 expressed in CHO cells after 3 hrs by HTRF cortisol assay; assay type: cell-based
[3] = biological target: T1, 11-beta-hydroxysteroid dehydrogenase type 2 (Homo sapiens) (UniProt P80365); experiment: Inhibition of human 11beta-HSD2 expressed in HEK293 cells at 10 uM after 24 hrs by HTRF cortisol assay; assay type: cell-based
T1 sequence (whole entry): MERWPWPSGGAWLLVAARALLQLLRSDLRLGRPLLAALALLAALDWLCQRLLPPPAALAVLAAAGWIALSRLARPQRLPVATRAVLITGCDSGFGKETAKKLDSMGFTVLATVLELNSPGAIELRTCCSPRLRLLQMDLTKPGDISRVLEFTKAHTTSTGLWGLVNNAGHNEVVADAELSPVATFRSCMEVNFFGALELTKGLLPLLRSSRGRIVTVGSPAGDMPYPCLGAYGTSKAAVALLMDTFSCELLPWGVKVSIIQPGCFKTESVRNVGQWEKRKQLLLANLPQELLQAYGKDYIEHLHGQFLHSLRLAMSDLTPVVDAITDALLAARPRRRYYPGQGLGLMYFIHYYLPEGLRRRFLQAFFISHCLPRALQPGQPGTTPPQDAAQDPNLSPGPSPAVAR

[4] = biological target: 11-beta-hydroxysteroid dehydrogenase 1 (Mus musculus, UniProt P50172); experiment: Inhibition of mouse 11beta-HSD1 expressed in CHO cells after 3 hrs by HTRF cortisol assay; assay type: cell-based
[5] = biological target: CYP2D6 (Homo sapiens, UniProt P10635); experiment: Inhibition of CYP2D6 at 10 uM; assay type: ADME
[6] = Clearance in po dosed rat; assay type: ADME, organism-based; details: in vivo
[7] = Cmax in po dosed rat; assay type: ADME, organism-based; design: route oral; details: in vivo
[8] = biological target: T2, CYP1A2 (Homo sapiens, UniProt P05177); experiment: Inhibition of CYP1A2 at 10 uM; assay type: ADME
T2 sequence (P05177 whole entry): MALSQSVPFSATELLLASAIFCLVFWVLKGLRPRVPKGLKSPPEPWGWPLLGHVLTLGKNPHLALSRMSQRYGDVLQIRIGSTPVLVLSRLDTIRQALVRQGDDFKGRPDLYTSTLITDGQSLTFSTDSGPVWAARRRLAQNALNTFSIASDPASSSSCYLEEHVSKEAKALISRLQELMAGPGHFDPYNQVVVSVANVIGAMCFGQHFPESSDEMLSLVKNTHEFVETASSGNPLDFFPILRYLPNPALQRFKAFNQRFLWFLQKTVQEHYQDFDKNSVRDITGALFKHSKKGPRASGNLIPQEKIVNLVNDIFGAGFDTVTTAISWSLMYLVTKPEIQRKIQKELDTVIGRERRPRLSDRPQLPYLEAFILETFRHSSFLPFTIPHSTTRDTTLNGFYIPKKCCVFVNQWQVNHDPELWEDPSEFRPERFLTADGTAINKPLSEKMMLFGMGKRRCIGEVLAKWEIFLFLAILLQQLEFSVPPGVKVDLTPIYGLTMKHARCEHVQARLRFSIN

[9] = Oral bioavailability in po dosed rat; assay type: ADME, organism-based; details: in vivo
[10] = test system: Mus musculus; experiment: In vivo inhibition of 11beta-HSD1 in C57Bl/6 mouse liver assessed as cortisol product at 40 mg/kg, po after 2 hrs by ELISA; assay type: functional; details: C57Bl/6, 2 h
[11] = test system: Mus musculus; experiment: In vivo inhibition of 11beta-HSD1 in C57/BL6 mouse lnguinal fat pad assessed as cortisol product at 40 mg/kg, po after 2 hrs by ELISA; assay type: functional; details: C57Bl/6, Fat pad
[12] = biological target: CYP3A4 (Homo sapiens, UniProt P08684); experiment: Inhibition of CYP3A4 at 10 uM; assay type: ADME
[13] = biological target: CYP2C19 (Homo sapiens, UniProt P33261); experiment: Inhibition of CYP2C19 at 10 uM; assay type: ADME
[14] = test system: Cynomolgus monkey; experiment: In vivo inhibition of 11beta-HSD1 in cynomolgus monkey lnguinal fat pad assessed as cortisol product at 20 mg/kg, po after 2 hrs by ELISA; assay type: functional; details: Macaca fascicularis
[15] = test system: Mus musculus; experiment: Antidiabetic activity in KKAy mouse assessed as reduction of AUC of plasma glucose level at 100 mg/kg, po qd for 18 days by oral glucose tolerance test relative to control; assay type: functional; design: scale not given: the % may be the effect or the level left
[16] = test system: Mus musculus; experiment: Antidiabetic activity in KKAy mouse assessed as reduction of non-fasting plasma glucose level at 100 mg/kg, po qd for 18 days relative to control; assay type: functional; design: scale not given: the % may be the effect or the level left
Method in brief: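 KKAy mice dosed orally at 100 mg/kg for 18 days alongside vehicle-treated controls; non-fasting blood glucose measured after 18 days; n = 7 mice/group, means ± SEM.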

[17] = biological target: Voltage-gated inwardly rectifying potassium channel KCNH2 (Homo sapiens, UniProt Q12809); experiment: Binding affinity to human ERG
[18] = AUC (0 to 8 hrs) in po dosed rat; assay type: ADME, organism-based; design: time < 8 hr, route oral; details: plasma
Method in brief: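 Rats dosed orally; plasma exposure expressed as AUC over 0–8 h.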

[19] = test system: Cynomolgus monkey; experiment: In vivo inhibition of 11beta-HSD1 in cynomolgus monkey liver assessed as cortisol product at 20 mg/kg, po after 2 hrs by ELISA; assay type: functional; details: Macaca fascicularis

Sequence of 11-beta-hydroxysteroid dehydrogenase 1 (Homo sapiens, UniProt P28845) (P28845 whole entry): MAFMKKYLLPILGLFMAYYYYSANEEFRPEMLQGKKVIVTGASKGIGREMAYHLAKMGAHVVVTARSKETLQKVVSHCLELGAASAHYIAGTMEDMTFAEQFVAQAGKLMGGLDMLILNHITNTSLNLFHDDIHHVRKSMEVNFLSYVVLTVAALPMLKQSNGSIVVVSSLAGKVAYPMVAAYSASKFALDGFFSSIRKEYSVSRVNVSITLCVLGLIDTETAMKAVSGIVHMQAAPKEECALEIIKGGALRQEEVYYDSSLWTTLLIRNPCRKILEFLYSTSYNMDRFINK
Sequence of 11-beta-hydroxysteroid dehydrogenase 1 (Mus musculus, UniProt P50172) (P50172 whole entry): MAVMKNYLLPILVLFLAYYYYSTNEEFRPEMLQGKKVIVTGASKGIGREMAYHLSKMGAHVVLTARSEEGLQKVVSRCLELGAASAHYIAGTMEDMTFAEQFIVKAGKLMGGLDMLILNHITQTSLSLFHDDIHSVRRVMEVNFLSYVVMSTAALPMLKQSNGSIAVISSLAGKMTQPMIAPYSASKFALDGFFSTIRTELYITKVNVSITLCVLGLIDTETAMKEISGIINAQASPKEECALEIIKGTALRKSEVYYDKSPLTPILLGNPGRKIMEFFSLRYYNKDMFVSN
Sequence of CYP2C19 (P33261 whole entry): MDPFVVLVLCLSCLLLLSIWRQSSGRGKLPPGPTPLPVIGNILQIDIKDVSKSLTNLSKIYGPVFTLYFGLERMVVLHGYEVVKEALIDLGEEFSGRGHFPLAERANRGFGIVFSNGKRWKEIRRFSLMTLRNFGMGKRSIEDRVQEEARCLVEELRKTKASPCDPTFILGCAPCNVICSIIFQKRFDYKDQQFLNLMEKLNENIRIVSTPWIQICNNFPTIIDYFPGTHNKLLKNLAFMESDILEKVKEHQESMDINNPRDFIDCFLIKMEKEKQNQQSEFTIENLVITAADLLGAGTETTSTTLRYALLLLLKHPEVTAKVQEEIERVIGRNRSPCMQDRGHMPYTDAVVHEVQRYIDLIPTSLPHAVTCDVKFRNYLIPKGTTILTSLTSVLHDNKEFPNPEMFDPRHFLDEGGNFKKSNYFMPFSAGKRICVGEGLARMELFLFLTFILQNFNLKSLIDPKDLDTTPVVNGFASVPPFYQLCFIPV
Sequence of CYP3A4 (P08684 whole entry): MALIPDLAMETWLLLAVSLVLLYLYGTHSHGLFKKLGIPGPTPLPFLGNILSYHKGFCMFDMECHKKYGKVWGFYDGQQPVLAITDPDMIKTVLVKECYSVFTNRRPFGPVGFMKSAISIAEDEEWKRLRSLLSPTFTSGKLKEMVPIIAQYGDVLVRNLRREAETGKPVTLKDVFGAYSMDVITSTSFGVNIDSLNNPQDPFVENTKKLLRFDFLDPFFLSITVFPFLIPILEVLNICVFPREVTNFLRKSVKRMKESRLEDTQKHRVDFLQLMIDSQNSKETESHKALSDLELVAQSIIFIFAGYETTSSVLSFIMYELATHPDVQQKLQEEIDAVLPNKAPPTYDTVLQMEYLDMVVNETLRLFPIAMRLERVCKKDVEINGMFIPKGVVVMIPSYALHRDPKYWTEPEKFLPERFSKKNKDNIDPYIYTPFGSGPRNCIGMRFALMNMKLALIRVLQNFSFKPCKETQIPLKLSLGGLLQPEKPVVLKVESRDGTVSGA
Sequence of CYP2D6 (P10635 whole entry): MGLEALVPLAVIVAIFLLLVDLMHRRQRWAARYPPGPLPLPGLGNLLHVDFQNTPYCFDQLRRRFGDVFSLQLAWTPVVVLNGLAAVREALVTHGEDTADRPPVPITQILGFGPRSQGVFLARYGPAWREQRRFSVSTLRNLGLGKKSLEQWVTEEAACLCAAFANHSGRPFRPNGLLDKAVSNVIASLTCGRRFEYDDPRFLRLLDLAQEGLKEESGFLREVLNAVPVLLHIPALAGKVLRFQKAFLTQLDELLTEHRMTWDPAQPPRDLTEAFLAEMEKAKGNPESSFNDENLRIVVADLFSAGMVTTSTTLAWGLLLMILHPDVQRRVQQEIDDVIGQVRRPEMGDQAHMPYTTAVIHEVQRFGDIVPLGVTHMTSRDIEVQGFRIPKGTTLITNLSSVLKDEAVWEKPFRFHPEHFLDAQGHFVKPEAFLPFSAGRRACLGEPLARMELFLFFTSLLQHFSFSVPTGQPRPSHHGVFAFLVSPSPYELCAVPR
Sequence of Voltage-gated inwardly rectifying potassium channel KCNH2 (Q12809 whole entry): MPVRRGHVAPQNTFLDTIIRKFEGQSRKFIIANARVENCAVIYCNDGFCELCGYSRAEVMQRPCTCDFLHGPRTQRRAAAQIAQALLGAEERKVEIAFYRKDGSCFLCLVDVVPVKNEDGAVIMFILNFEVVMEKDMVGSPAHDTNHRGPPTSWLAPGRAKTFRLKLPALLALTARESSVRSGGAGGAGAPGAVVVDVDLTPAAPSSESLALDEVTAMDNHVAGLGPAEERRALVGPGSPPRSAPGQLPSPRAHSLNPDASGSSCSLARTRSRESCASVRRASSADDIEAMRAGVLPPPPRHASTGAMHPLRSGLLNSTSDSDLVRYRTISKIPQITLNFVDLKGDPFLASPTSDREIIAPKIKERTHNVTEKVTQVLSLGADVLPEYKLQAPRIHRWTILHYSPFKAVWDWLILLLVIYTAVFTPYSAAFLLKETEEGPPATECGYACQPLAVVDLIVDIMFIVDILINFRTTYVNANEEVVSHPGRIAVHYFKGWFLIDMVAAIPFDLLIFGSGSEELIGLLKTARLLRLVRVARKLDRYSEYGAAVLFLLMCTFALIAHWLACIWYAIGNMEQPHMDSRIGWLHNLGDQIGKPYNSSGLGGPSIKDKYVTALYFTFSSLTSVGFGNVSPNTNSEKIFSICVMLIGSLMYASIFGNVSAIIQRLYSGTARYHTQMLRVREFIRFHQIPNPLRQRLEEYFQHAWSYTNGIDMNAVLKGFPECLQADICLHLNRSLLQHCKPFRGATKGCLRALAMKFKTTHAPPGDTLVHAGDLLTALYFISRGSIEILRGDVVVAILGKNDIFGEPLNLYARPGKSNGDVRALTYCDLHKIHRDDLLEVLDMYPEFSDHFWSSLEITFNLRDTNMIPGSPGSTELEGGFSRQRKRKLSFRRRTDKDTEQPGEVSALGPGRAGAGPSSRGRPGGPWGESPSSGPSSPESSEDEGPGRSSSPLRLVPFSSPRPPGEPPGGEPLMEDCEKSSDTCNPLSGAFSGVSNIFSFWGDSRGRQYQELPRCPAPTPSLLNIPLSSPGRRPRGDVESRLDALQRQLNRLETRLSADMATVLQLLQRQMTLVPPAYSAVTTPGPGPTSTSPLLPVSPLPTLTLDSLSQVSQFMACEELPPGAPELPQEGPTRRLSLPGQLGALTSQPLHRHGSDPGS

## NC(=O)C12CC3CC(C1)C(NC(=O)C1SCCN1S(=O)(=O)c1ccc(Cl)c(Cl)c1)C(C3)C2 (stereo unspecified)
[1]
  remaining at 0.5 h: 43%
[2]
  pIC50: 8.30
[3]
  inhibition: 47%

## NC(=O)C12CC3CC(C1)C(NC(=O)C1SCCN1S(=O)(=O)c1ccccc1)C(C3)C2 (stereo unspecified)
[4]
  pIC50: 6.07

## Cc1ccc(S(=O)(=O)N2CCSC2C(=O)NC2C3CC4CC2CC(C(N)=O)(C4)C3)cc1 (stereo unspecified)
[4]
  pIC50: 7.24
[1]
  remaining at 0.5 h: 53%
[5]
  inhibition at 10 µM: 0%
[6]
  CL/F: 43.3 mL/min/kg
[7]
  Cmax: 650 ng/mL
[8]
  inhibition at 10 µM: 0%
[9]
  bioavailability: 16%
[10]
  inhibition in vivo at 40 mg/kg: 51%
[11]
  inhibition in vivo at 40 mg/kg: 51%
[2]
  pIC50: 8.10
[12]
  inhibition at 10 µM: 24%
[3]
  inhibition: 0%
[13]
  inhibition at 10 µM: 21%

## COc1ccc(S(=O)(=O)N2CCSC2C(=O)NC2C3CC4CC2CC(C(N)=O)(C4)C3)cc1 (stereo unspecified)
[4]
  pIC50: 6.77

## NC(=O)C12CC3CC(C1)C(NC(=O)C1SCCN1S(=O)(=O)c1cccc(F)c1)C(C3)C2 (stereo unspecified)
[4]
  pIC50: 7.12

## NC(=O)C12CC3CC(C1)C(NC(=O)C1SCCN1S(=O)(=O)c1ccc(F)cc1)C(C3)C2 (stereo unspecified)
[4]
  pIC50: 7.57

## NC(=O)C12CC3CC(C1)C(NC(=O)C1SCCN1S(=O)(=O)c1ccccc1F)C(C3)C2 (mixture of isomers)
[2]
  pIC50: 8.40

## NC(=O)C12CC3CC(C1)C(NC(=O)C1SCCN1S(=O)(=O)c1ccccc1F)C(C3)C2 (stereo in doubt; 8g (E)) [listing 1 of 2 here]
[4]
  pIC50: 8.52
[1]
  remaining at 0.5 h: 77%
[5]
  inhibition at 10 µM: 0%
[14]
  inhibition in vivo at 20 mg/kg: 62%
[6]
  CL/F: 48.3 mL/min/kg
[8]
  inhibition at 10 µM: 0%
[9]
  bioavailability: 32%
[10]
  inhibition in vivo at 40 mg/kg: 65%
[11]
  inhibition in vivo at 40 mg/kg: 67%
[2]
  pIC50: 8.52
[15]
  Activity: 18.1%
[16]
  Activity: 28.2%
[17]
  Activity: > 100 µM
[12]
  inhibition at 10 µM: 21%
[18]
  AUC(0-t) at 8 h: 1110 ng·h/mL
[19]
  inhibition in vivo at 20 mg/kg: 57%
[13]
  inhibition at 10 µM: 25%

## NC(=O)C12CC3CC(C1)C(NC(=O)C1SCCN1S(=O)(=O)c1ccccc1F)C(C3)C2 (stereo in doubt; 8g (E)) [listing 2 of 2 here]
[3]
  inhibition: 0%

## NC(=O)C12CC3CC(C1)C(NC(=O)[C@H]1SCCN1S(=O)(=O)c1ccccc1F)C(C3)C2 (stereo in doubt; 8g (R) (E))
[2]
  pIC50: 8.70

## NC(=O)C12CC3CC(C1)C(NC(=O)[C@H]1SCCN1S(=O)(=O)c1ccccc1F)C(C3)C2 (stereo in doubt; 8g (R) (Z))
[2]
  pIC50: 5.87

## NC(=O)C12CC3CC(C1)C(NC(=O)[C@@H]1SCCN1S(=O)(=O)c1ccccc1F)C(C3)C2 (stereo in doubt; 8g (S) (E))
[2]
  pIC50: 7.92

## NC(=O)C12CC3CC(C1)C(NC(=O)[C@@H]1SCCN1S(=O)(=O)c1ccccc1F)C(C3)C2 (stereo in doubt; 8g (S) (Z))
[2]
  pIC50: 4.41

## NC(=O)C12CC3CC(C1)C(NC(=O)C1SCCN1S(=O)(=O)c1ccccc1F)C(C3)C2 (stereo in doubt; 8g (Z))
[2]
  pIC50: 5.10

## NC(=O)C12CC3CC(C1)C(NC(=O)C1SCCN1S(=O)(=O)c1ccccc1F)C(C3)C2 (stereo in doubt; 8g)
[4]
  pIC50: 8.40
[2]
  pIC50: 8.40
